Experimental data pooled from the literature.
Protocols differ between the studies behind these lines.
Target: Tyrosine-protein kinase receptor TYRO3 (TYRO3, Homo sapiens, UniProt Q06418)
Sequence (Q06418 41-890, as in one of the studies): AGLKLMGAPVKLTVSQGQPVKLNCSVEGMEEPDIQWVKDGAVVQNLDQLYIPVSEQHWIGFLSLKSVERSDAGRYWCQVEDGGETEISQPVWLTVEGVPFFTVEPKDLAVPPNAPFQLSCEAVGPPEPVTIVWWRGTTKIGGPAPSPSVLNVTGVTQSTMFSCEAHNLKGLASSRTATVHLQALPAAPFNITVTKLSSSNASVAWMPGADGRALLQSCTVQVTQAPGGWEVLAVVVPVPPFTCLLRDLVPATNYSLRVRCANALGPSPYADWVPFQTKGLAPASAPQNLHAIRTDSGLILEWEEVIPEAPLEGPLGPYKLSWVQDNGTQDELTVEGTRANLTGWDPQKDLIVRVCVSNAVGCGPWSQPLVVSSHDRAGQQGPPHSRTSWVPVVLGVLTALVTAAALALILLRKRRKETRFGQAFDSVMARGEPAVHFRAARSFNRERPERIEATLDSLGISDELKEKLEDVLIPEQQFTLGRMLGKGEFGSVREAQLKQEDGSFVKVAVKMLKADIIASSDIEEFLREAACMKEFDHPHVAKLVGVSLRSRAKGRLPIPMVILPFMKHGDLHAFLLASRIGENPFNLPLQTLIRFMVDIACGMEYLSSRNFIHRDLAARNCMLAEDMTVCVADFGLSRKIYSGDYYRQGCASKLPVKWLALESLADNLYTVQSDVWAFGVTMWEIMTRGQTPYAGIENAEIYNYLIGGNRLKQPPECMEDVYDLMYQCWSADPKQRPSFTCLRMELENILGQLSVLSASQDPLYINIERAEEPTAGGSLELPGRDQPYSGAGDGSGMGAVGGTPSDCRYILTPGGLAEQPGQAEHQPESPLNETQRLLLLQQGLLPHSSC

`Cc1nn(C)cc1-c1nc2c(N3CCN(Cc4ccc(Cl)cc4)CC3)c(Cl)cnc2[nH]1` gave a remaining binding of 73% (binding; competition with immobilised ligand; 1 µM).
The inhibition of `Cn1cc(-c2cc(F)cc(N3CCn4c(cc5c4CCCC5)C3=O)c2CO)cc(Nc2ccc(N3CCN(C4COC4)CC3)cn2)c1=O` is reported as 17% (enzyme activity; inhibitor; 0.1 µM).
The remaining binding of `N#CC1(c2ccccn2)CCN(Cc2cc(C(=O)O)c(=O)n3ccccc23)CC1` is reported as 98% (cell-free assay; competition with immobilised ligand; 1 µM).
For `Cn1cc(-c2cccc(N3CCc4c(sc5c4CC(C)(C)C5)C3=O)c2CO)cc(Nc2ccncn2)c1=O`, the inhibition was 4% (enzyme activity; inhibitor; 1 µM).
`C#Cc1n[nH]c2c(-c3cn([C@@H](C)c4ccccc4)c(=O)[nH]c3=O)cc(F)cc12` gave an inhibition of 47.7% (enzyme activity; inhibitor; 0.1 µM).
With `Cn1cncc1[C@@](O)(COc1ccc(C#N)cc1-c1ccc(OC(F)(F)F)cc1)c1ccc(C#N)cc1` the remaining binding was 100% (cell-free assay; competition with immobilised ligand; 1 µM).
The remaining activity of `CC(C)(C)c1cc(C=C(C#N)C#N)cc(Br)c1O` is reported as 110% (enzyme activity; inhibitor; 0.5 µM).
`COc1ncccc1-c1cnn2ccc(N3CCN(C(=O)OC(C)C)CC3)nc12` has a remaining binding of 100% (binding; competition with immobilised ligand; 1 µM).
`O=c1[nH]c2ccccc2n1C1CCN(Cc2ccc(-c3[nH]c4cc5ncnc5cc4nc3-c3ccccc3)cc2)CC1` has a remaining signal of 103% (cell-free assay; 0.5 µM).
The inhibition of `C#Cc1n[nH]c2c(-c3cn([C@@H](C)c4ccccn4)c(=O)[nH]c3=O)cc(F)cc12` is reported as 30.8% (enzyme activity; inhibitor; 0.1 µM).
